We go through two molecules from ChEMBL document CHEMBL4251567 (Eur J Med Chem, 2018).

The target in experiment [1] is T1, Protein deacetylase HDAC6 (Homo sapiens) (UniProt Q9UBN7).
T1 sequence (whole entry): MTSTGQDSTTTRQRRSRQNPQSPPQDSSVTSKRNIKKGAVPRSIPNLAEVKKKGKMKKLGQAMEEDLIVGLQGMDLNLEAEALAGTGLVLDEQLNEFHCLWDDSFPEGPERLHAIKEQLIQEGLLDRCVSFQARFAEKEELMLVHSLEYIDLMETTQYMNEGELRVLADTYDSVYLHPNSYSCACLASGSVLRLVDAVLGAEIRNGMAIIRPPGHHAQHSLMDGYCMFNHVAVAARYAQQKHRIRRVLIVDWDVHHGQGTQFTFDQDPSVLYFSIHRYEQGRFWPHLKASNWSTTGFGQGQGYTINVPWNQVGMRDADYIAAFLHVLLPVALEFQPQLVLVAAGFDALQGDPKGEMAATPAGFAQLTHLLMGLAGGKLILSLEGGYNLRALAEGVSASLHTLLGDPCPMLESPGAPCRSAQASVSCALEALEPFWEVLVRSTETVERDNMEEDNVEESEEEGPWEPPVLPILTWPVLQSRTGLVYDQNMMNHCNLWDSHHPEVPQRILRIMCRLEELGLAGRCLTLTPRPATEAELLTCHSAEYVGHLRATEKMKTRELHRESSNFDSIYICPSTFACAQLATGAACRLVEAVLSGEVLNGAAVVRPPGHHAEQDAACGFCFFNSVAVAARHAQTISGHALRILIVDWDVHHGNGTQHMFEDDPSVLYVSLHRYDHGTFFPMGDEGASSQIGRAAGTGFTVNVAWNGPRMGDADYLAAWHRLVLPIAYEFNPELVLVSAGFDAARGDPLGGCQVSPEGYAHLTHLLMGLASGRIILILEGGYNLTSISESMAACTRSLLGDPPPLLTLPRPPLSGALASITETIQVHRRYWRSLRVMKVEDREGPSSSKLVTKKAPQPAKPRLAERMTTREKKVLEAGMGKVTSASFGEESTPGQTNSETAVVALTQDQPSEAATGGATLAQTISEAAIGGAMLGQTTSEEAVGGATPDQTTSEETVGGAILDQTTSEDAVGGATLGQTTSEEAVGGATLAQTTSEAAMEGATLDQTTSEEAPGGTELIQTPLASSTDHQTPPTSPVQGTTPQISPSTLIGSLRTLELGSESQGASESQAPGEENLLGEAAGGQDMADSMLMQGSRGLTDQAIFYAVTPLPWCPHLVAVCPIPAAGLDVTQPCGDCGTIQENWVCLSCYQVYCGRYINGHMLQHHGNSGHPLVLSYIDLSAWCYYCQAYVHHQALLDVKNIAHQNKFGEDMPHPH
The experiment in a line: Inhibition of HDAC6 in human HeLa-S3 cell lysates assessed as remaining activity at 5 uM preincubated for 15 mins followed by HDAC-Glo substrate addition measured after 30 to 40 mins by […] relative to control. The essentials: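 HDAC6 captured on an anti-HDAC6 antibody-coated plate (2 μg/mL, pH 9.4 carbonate buffer, milk-blocked). HeLa-S3 lysate loaded at 1 mg/mL, 1 h at 4 °C, then washed. 15 min RT preincubation with inhibitor in DMSO; HDAC-Glo reagent added, luminescence read at 30-40 min. Concentrations are final. Background = no-antibody well; values are % activity versus DMSO control.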

Experiment [2] concerns the target Histone deacetylase 2 (Homo sapiens) (UniProt Q92769). The experiment in a line: Inhibition of HDAC2 in human HeLa-S3 cell lysates assessed as remaining activity at 5 uM preincubated for 15 mins followed by HDAC-Glo substrate addition measured after 30 to 40 mins by […] relative to control. Put shortly:
(§1)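 Same antibody-capture format as the other class I isoforms. HeLa-S3 lysate added at 100 μg/mL for HDAC1 and HDAC2, 1 h at 4 °C, then washed. Inhibitor in DMSO preincubated 15 min at RT; HDAC-Glo reagent added and luminescence read after 30-40 min. Concentrations are final. Signal corrected against a well without antibody; activity expressed as % of DMSO control.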

Experiment [3] shares this target. The experiment in a line: Inhibition of HDAC2 in human HeLa-S3 cell lysates assessed as remaining activity at 1.6 x 10^-5 M preincubated for 15 mins followed by HDAC-Glo substrate addition measured after 30 to 40 mins by […] relative to control. Put shortly: as §1
Experiment [4] shares this target. The experiment in a line: Inhibition of HDAC2 in human HeLa-S3 cell lysates assessed as remaining activity at […] preincubated for 15 mins followed by HDAC-Glo substrate addition measured after 30 to 40 mins by […] relative to control.
Experiment [5] has the same target. The experiment in a line: Inhibition of HDAC2 in human HeLa-S3 cell lysates assessed as remaining activity at 8 x 10^-6 M preincubated for 15 mins followed by HDAC-Glo substrate addition measured after 30 to 40 mins by […] relative to control. The essentials: as §1
For experiment [6], the target named is Histone deacetylase 3 (Homo sapiens) (UniProt O15379). The experiment in a line: Inhibition of HDAC3 in human HeLa-S3 cell lysates assessed as remaining activity at 1 x 10^-6 M preincubated for 15 mins followed by HDAC-Glo substrate addition measured after 30 to 40 mins by […] relative to control. Put shortly: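 Antibody-capture (ELISA-type) assay: HDAC antibody coated in carbonate/bicarbonate buffer pH 9.4, wells blocked with 5% milk in TBST. HeLa-S3 lysate added at 1 mg/mL for HDAC3, 1 h at 4 °C, then washed. Inhibitor in DMSO preincubated 15 min at RT in HDAC-Glo buffer. HDAC-Glo reagent added, luminescence read after 30-40 min. Concentrations are final. Background = no-antibody well; activity given as % of DMSO control.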

The target in experiment [7] is T2, Histone deacetylase (Homo sapiens) (UniProt Q13547+O15379+Q9UBN7+Q92769+Q9UQL6+Q8WUI4+Q9BY41+Q96DB2+P56524+Q9UKV0+Q969S8). The experiment in a line: Inhibition of HDAC in human HeLa-S3 cell lysates assessed as residual activity at 2.4 x 10^-5 M preincubated for 15 mins followed by HDAC-Glo substrate addition measured after 35 mins by […] relative to control. Type of experiment: protein assay.

Experiment [8] deals with Histone deacetylase 1 (Homo sapiens) (UniProt Q13547). The experiment in a line: Inhibition of HDAC1 in human HeLa-S3 cell lysates assessed as remaining activity at 1 x 10^-6 M preincubated for 15 mins followed by HDAC-Glo substrate addition measured after 30 to 40 mins by fluorimetric method relative to control. Put shortly:
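HDAC1 was captured from HeLa-S3 lysate (100 μg/mL) onto wells precoated with anti-HDAC1 antibody (10 μg/mL, carbonate buffer pH 9.4) and milk-blocked, 1 h at 4 °C, then washed. Inhibitor in DMSO was added in HDAC-Glo buffer for 15 min at room temperature. HDAC-Glo reagent was added and luminescence read after 30-40 min. Concentrations are final. No-antibody background subtracted; % of DMSO control.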

In experiment [9] the target is T2, Histone deacetylase (Homo sapiens). The experiment in a line: Inhibition of HDAC in human HeLa-S3 cell lysates assessed as residual activity at 1.2 x 10^-5 M preincubated for 15 mins followed by HDAC-Glo substrate addition measured after 35 mins by […] relative to control. Type of experiment: protein assay.

Histone deacetylase 2 (Homo sapiens), sequence (Q92769 whole entry, canonical isoform): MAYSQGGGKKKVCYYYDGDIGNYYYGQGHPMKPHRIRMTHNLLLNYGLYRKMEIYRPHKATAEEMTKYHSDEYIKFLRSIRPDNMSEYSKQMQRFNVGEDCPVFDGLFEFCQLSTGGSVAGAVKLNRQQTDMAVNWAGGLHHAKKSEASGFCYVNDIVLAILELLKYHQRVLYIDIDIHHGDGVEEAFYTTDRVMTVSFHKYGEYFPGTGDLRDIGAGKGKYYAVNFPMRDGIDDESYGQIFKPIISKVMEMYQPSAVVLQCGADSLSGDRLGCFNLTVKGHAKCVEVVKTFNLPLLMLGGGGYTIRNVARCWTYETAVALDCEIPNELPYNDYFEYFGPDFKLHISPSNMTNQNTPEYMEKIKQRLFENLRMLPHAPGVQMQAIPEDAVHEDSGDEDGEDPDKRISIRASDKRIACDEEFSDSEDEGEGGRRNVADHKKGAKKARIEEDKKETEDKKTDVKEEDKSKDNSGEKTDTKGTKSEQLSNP
Histone deacetylase 3 (Homo sapiens), sequence (O15379 whole entry): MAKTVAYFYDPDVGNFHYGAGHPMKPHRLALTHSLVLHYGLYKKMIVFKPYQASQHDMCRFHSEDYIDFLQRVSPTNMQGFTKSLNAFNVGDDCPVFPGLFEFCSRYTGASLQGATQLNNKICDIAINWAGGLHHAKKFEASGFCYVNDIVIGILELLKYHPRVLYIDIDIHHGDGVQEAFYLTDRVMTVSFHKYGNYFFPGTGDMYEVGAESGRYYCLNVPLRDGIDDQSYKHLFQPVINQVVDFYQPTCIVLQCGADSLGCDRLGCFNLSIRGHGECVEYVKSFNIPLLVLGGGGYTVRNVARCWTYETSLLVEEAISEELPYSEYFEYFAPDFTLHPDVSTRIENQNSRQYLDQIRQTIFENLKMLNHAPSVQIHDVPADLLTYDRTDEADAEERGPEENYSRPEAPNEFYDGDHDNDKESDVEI
Histone deacetylase 1 (Homo sapiens), sequence (Q13547 whole entry): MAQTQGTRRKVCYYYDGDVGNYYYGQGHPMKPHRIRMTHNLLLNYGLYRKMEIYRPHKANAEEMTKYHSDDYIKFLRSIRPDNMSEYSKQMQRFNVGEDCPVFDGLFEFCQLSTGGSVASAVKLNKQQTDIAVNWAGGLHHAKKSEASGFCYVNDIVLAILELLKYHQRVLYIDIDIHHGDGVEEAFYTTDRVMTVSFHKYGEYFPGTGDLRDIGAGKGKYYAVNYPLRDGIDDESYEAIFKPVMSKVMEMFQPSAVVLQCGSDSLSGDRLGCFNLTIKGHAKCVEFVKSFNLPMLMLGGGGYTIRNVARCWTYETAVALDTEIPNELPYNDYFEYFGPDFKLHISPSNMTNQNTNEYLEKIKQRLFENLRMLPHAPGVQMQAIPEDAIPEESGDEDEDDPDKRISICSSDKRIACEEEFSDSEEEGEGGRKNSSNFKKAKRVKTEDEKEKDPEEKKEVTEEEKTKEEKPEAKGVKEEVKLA

On to `O=C(CCC(CCCC(=O)Nc1ccccc1)Cc1ccccc1)NO` (racemic), for which the Activity in [1] is 2.9%; in experiment [2], 92%.
With `CCC(CCCC(=O)Nc1ccccc1)CCC(=O)NO` (centres undefined), the Activity in experiment [3] worked out at 23%; in [4], 87%; in experiment [5], 34%; in experiment [6] it was 83%; in [7] it was 31%; in [8], 81%. Also, the Activity in experiment [9] was 53%.
